# From PubChem BioAssay
# “And” between values parts separate entries of the source, which are not always exact repeats. Equal entries are not always repeated. The source made the active and inactive calls.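 How the source made its calls, unless noted: active means mean duplicate potentiation above the buffer control mean plus 5 SD of buffer wells; inactive means the rest.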
# Assays:
# [1] = thallium flux activation in parental CHO cells, counter-screen for KCNQ1 potentiator project (AID 493006;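 active means duplicate-averaged activation above buffer control mean plus 5 SD of those controls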;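 on activation: fluorescence ratio of max minus min over baseline after K+ and Tl+ depolarization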); settings: parental CHO-K1 cells, FluxOR thallium flux, at 10 µM; active compounds read high
# In short: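 Assay system: parental CHO-K1 cells lacking KCNQ1, loaded with FluxOR thallium dye; timing: dye 90 min RT, compound 20 min RT; signal: kinetic thallium-flux fluorescence; repeats: duplicate wells per compound, percent values averaged; benchmarks: buffer and R-L3 controls; reagent: Potassium/thallium depolarization pulse; read-out: fluorescence change ratio scaled 0% buffer, 100% R-L3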
# [2] = target: Potassium voltage-gated channel subfamily KQT member 1 (Homo sapiens) (UniProt P51787); test: KCNQ1 potassium channel potentiators, confirmation, FluxOR thallium flux, CHO cells, duplicates (AID 493007;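 active means potentiation averaged over duplicate wells exceeding buffer-only control mean by more than 3 SD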;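 on outcome: cells depolarized by a potassium plus thallium sulfate stimulus after compound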); settings: KCNQ1 cell line, FluxOR thallium flux fluorescence, at 10 µM; active compounds read high, % of reference activator effect, buffer zero
# In short: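 material = CHO cells stably expressing the KCNQ1 potassium channel | repeats = duplicate wells per compound | measure = percent activation between buffer and R-L3 responses | signal = FluxOR thallium-flux fluorescence, kinetic read | schedule = FluxOR dye loading 90 min, compound exposure 20 min, room temperature | control set = buffer and R-L3 controls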
# [3] = target: Potassium voltage-gated channel subfamily KQT member 2 (Rattus norvegicus) (UniProt O88943); test: rat KCNQ2 channel potentiation, selectivity assay for KCNQ1 potentiator project, KCNQ2-CHO-K1 cells (AID 493009); settings: FluxOR thallium flux fluorescence, at 10 µM; active compounds read high, scaled: buffer 0, activator control 100;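 further: assay conditions were tuned for KCNQ1 rather than KCNQ2 modulators; signal is max minus min fluorescence divided by baseline after thallium stimulus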
# [4] = target: Potassium voltage-gated channel subfamily KQT member 1 (Homo sapiens) (UniProt P51787); test: KCNQ1 channel current potentiators, confirmation, orthogonal assay for KCNQ1 potentiator project, IonWorks patch clamp, KCNQ1-CHO cells (AID 493184;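 active means current rise at least 3 SD above the untreated control mean in each of two repeat wells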); settings: automated patch clamp current, at 10 µM; active compounds read high
# In short: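 Assay system – CHO cells carrying KCNQ1 · Medium – pH 7.4 external bath · Probe or stimulus – depolarizing pulse to +40 mV from -90 mV · Compound dosing – one dose, 10 µM final · Measured by – automated perforated-patch electrophysiology · Measure – % potentiation of steady-state current relative to pre-compound · Repeats – two replicates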
# Potassium voltage-gated channel subfamily KQT member 2 (Rattus norvegicus), sequence (O88943 whole entry, looked up): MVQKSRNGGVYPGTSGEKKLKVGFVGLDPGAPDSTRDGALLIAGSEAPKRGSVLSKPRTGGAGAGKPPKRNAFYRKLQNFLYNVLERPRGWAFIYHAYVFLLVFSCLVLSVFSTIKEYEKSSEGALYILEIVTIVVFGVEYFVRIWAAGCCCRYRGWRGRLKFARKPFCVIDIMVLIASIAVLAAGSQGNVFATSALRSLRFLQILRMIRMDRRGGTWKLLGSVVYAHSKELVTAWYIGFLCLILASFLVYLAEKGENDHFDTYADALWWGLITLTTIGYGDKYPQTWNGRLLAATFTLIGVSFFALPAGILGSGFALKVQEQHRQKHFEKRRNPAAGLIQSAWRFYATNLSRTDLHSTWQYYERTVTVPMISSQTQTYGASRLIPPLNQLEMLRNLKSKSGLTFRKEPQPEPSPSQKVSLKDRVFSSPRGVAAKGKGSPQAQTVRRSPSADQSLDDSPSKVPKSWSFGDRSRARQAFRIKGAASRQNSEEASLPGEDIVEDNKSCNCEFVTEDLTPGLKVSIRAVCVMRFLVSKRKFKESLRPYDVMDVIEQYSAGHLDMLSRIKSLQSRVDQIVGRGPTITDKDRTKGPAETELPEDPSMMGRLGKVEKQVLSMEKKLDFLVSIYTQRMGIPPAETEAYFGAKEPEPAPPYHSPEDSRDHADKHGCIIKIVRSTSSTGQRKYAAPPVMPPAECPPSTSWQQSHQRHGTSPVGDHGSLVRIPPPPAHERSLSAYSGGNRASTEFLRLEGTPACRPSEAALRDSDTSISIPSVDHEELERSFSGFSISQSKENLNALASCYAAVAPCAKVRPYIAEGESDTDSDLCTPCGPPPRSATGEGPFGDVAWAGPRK
# Potassium voltage-gated channel subfamily KQT member 1 (Homo sapiens), sequence (P51787 whole entry, looked up): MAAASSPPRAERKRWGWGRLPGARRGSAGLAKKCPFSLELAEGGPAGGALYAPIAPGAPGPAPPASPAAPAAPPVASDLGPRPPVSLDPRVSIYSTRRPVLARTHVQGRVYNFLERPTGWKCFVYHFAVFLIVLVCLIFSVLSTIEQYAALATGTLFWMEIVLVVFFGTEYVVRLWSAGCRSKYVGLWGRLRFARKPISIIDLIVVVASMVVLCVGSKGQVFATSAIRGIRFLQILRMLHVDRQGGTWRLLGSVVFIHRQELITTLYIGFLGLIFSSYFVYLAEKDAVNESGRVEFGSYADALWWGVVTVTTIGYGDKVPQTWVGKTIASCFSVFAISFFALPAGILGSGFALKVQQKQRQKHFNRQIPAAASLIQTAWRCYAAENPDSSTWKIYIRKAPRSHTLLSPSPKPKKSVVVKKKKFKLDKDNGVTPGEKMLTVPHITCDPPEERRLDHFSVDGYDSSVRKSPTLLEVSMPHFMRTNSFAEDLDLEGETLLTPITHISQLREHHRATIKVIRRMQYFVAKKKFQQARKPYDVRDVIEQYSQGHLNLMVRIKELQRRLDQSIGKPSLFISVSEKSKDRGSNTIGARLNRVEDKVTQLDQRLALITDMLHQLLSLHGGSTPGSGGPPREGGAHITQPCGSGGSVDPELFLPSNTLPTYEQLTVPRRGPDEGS
Structure (SMILES),outcome [1],outcome [2],outcome [3],outcome [4],activation [1],potentiation [2],potentiation [3]
CC(C)(C)NCC(O)COc1ccccc1C(C)(C)C (stereo not given),inactive,inactive,inactive,inactive,,,
Cc1ccnc(NS(=O)(=O)c2ccc(NC(=O)C34CC5CC(CC(C5)C3)C4)cc2)n1,inactive,inactive,inactive,inactive,,,
CCOc1ccccc1NC(=O)C1CCCN(S(=O)(=O)c2ccccc2)C1 (stereo not given),inactive,inactive,inactive,inactive,,,
CCOC(=O)c1cnc2c(C(=O)OC)cccc2c1NCCN1CCOCC1,inactive,inactive,inactive,inactive,,,
O=C(CCC1CCN(C(=O)c2cncs2)CC1)Nc1ccccc1,,,,inactive,446% (active),164% (active),464% (active)
Fc1cccc2sc(Nc3nnc(-c4ccco4)o3)nc12,,,,inactive,354% (active),100% (active),381% (active)
Cc1nnc(C)n1/N=C/c1cc(Br)cc(Br)c1O,,inactive,inactive,inactive,145% (active),,
COCCNC(=O)CN(C)S(=O)(=O)c1ccc(Br)cc1,inactive,inactive,inactive,inactive,,,
CC(=O)N1CCN=C1SCc1ccc(F)cc1,,,,inactive,355% (active),120% (active),329% (active)
Cc1ccc(N(C(=O)c2ccco2)C(C(=O)NC2CCCC2)c2cccnc2)cc1C (stereo not given),inactive,inactive,inactive,inactive,,,
Oc1c(N=NC(=S)Nc2ccccc2F)c2ccccc2n1Cc1ccccc1,,,,inactive,143% (active),49% (active),183% (active)
COc1cc(CN2CCC(C)CC2)ccc1OCc1ccccc1,,,,inactive,292% (active),90% (active),300% (active)
O=C(c1ccc(-c2ccccc2)cc1)N1CCCC1,,,,inactive,188% (active),217% (active),233% (active)
O=C(c1ccco1)N1CCN(S(=O)(=O)c2ccc(F)cc2)CC1,inactive,inactive,inactive,inactive,,,
COc1ccc(OC)c(S(=O)(=O)Nc2ccc3c(c2)N(C(C)=O)CCC3)c1,inactive,inactive,inactive,inactive,,,
CNC(C)C#Cc1ccc2sc3cccc(OC)c3c(=O)c2c1 (stereo not given),inactive,inactive,inactive,inactive,,,
COc1ccc(NC(=O)C(=O)NNC(=O)c2cccs2)cc1,,,,inactive,177% (active),24.5% (active),187% (active)
CC(Sc1n[nH]c(N)n1)C(=O)NC1CCCCC1C (stereo not given),,,,inactive,152% (active),37% (active),172% (active)
CCC(C)NC(=O)c1cc(Cl)c(NC(=O)C2=C(C)OCCS2)cc1OC (stereo not given),inactive,inactive,inactive,inactive,,,
CN=C1c2cc3cc(OC)ccc3n2CCN1Cc1ccccc1,inactive,inactive,inactive,inactive,,,

Structure (SMILES),outcome [1],outcome [2],outcome [3],outcome [4],activation [1],potentiation [2],potentiation [3]
CCN(CC)CC(=O)Nc1ccc2c(c1)Nc1ccccc1CC2,,,,inactive,234% (active),98% (active),217% (active)
CCCCOC(=O)c1ccc(NC(=S)NC(=O)c2c(Cl)cnn2CC)cc1,,,,inactive,208% (active),196% (active),298% (active)
COc1ccc(N=Nc2ccc(O)c3ncccc23)cc1,,,,inactive,176% (active),90% (active),249% (active)
CCc1nnc(NC(=O)CN2C(=O)c3ccccc3C2=O)s1,inactive,inactive,inactive,inactive,,,
Cc1cc(C(=O)OCC(=O)NCc2ccco2)c(C)n1-c1ccc(F)cc1,,,,inactive,283% (active),116% (active),323% (active)
Oc1c(Br)cc(Br)cc1C=Nc1cccc2ncccc12,,inactive,inactive,inactive,166% (active),,
C=CCNc1nnc(SCC(=O)N2CCC(C(N)=O)CC2)s1,inactive,inactive,inactive,inactive,,,
O=c1[nH]c(C(Cl)(Cl)Cl)nc2ccc3ccccc3c12,,,,inactive,166% (active),50% (active),202% (active)
Cc1ccccc1OCC(=O)N=Nc1c(O)n(C)c2ccccc12,,,,inactive,188% (active),42% (active),188% (active)
O=C(NC(=S)N(CCCCO)C1CCCCC1)c1sc2ccccc2c1Cl,,,,inactive,368% (active),192% (active),392% (active)
O=C(NCC1CCCO1)c1ccccc1OCc1ccc(F)cc1 (stereo not given),inactive,inactive,inactive,inactive,,,
COc1ccccc1CNC(=O)COC(=O)c1nccnc1N,inactive,inactive,inactive,inactive,,,
COc1ccc(NC(=O)CC2C(=O)N(c3ccc(Cl)cc3)C(=S)N2NC(=O)c2cccc(F)c2)cc1 (stereo not given),inactive,inactive,inactive,inactive,,,
CCOC(=O)c1sc(NC(=O)c2ccc(OC(C)=O)cc2)nc1C,inactive,inactive,inactive,inactive,,,
CC(C)C1Cc2c(sc3[nH]c(=S)n(Cc4ccccc4)c(=O)c23)CO1 (stereo not given),,,,inactive,404% (active),128% (active),362% (active)
CCOC(=O)CSc1nc(C2CC2)cc(-c2ccc(F)cc2)c1C#N,,,,inactive,166% (active),52% (active),160% (active)
CN1C(=O)/C(=N\OC(=O)c2cccc3ccccc23)c2ccccc21,inactive,inactive,inactive,inactive,,,
C=CCn1c(-c2cc(-c3ccc(C)cc3)nc3ccccc23)n[nH]c1=S,,,,inactive,138% (active),108% (active),170% (active)
COc1cccc(/C=N/n2c(-c3cccs3)n[nH]c2=S)c1,,,,inactive,286% (active),160% (active),265% (active)
COc1ccc2c(CCNC(=O)CN3C(=O)c4ccccc4C3=O)c[nH]c2c1,inactive,inactive,inactive,inactive,,,

Structure (SMILES),outcome [1],outcome [2],outcome [3],outcome [4],activation [1],potentiation [2],potentiation [3]
Cc1nc(SCC(=O)NCC2CCCO2)c2c3c(sc2n1)CCCC3 (stereo not given),,,,inactive,158% (active),55% (active),197% (active)
COc1ccc(NC(=S)NC(=O)c2csnn2)cc1,,,,inactive,213% (active),71% (active),282% (active)
CC(C)(C)c1ccc(OCC(=O)NNC(=S)NC(=O)c2ccco2)c(Br)c1,,,,inactive,150% (active),89.5% (active),254% (active)
O=C(NC(=S)N1CCCc2ccccc21)c1ccc([N+](=O)[O-])cc1,,,,inactive,202% (active),82% (active),247% (active)
c1ccc(-n2cnc3cc(NCc4cccs4)ccc32)cc1,inactive,inactive,inactive,inactive,,,
CSc1ccc(NC(=O)CC(C)=O)cc1,inactive,inactive,inactive,inactive,,,
COc1ccc(CN(C)C(=O)c2cccc(NS(=O)(=O)c3ccccc3)c2)cc1F,inactive,inactive,inactive,inactive,,,
COCCOC(=O)N/C=C\c1nc2ccccc2c(=O)[nH]1,inactive,inactive,inactive,inactive,,,
O=c1c2ccccc2[nH]c(=S)n1CCc1ccccc1,,inactive,inactive,inactive,159% (active),,
Cc1ccc(S(=O)(=O)N2CCN(C(=O)CCC(=O)OCC(=O)Nc3cccc(C#N)c3)CC2)cc1,inactive,inactive,inactive,inactive,,,
O=C(NC(=S)Nc1nc2ccccc2s1)c1cccs1,,,,inactive,400% (active),180% (active),389% (active)
O=C(NCc1cccs1)C1CC(c2ccccc2O)=NO1 (stereo not given),inactive,inactive,inactive,inactive,,,
CCOC(=O)c1c(C)[nH]c(C(=O)Cn2nnc(-c3ccccc3Cl)n2)c1C,inactive,inactive,inactive,inactive,,,
Cc1ccc2cc3cc(C(=O)NC4CC4)oc3nc2c1,inactive,inactive,inactive,inactive,,,
O=C(C1CCCCC1)N1CCCC(c2nc3c(nnn3Cc3ccccc3)c(=O)[nH]2)C1 (stereo not given),inactive,inactive,inactive,inactive,,,
CC1CCCC(NC(=S)NC(=O)c2cncc(Br)c2)C1C (stereo not given),inactive,,inactive,inactive,,32% (active),
CSC(=S)N/N=C/c1ccc(Br)cc1,,,,inactive,172% (active),38% (active),179% (active)
CCOC(=O)c1cc(CC)sc1NC(=O)CC1Sc2ccc(C(F)(F)F)cc2NC1=O (stereo not given),inactive,inactive,inactive,inactive,,,
NC(=NCCCCCCN=C(N)/N=C(\N)Nc1ccc(Cl)cc1)/N=C(\N)Nc1ccc(Cl)cc1,,,,inactive,240% (active) and 259% (active),59.5% (active) and 91.5% (active),183% (active) and 216% (active)
Cc1ccc2oc(C(=O)N3CCN(c4cccc(C)n4)CC3)c(C)c2c1,inactive,inactive,inactive,inactive,,,
